APP 5'UTR act: activators of APP 5'UTR luciferase reporter, primary screen, SH-SY5Y cells; AID 1276, 2008; SH-SY5Y APP 5'UTR luciferase reporter, luminescence; zero percent = DMSO vehicle wells; 1% of 190,000 active; activation, % at 2 µM;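 active = activation above a set limit, based on mean plus 3 SD of controls, cut at about 140% in these data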
FLuc act counter: FLuc activators, initial screening, artefact control for FLuc-dependent activation tests, biochemical, ATPlite luminescence; ATPlite luciferase biochemical, 10 min; 0 = ATP-free wells, 1 = DMSO control; activation factor at 10 µM; 200,000 tested, under 10 active; AID 1027, 2008;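 active = luciferase activation factor, scaled between plate controls, of at least 2 with compound at 10 µM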
Target sequence (P08659 whole entry, looked up): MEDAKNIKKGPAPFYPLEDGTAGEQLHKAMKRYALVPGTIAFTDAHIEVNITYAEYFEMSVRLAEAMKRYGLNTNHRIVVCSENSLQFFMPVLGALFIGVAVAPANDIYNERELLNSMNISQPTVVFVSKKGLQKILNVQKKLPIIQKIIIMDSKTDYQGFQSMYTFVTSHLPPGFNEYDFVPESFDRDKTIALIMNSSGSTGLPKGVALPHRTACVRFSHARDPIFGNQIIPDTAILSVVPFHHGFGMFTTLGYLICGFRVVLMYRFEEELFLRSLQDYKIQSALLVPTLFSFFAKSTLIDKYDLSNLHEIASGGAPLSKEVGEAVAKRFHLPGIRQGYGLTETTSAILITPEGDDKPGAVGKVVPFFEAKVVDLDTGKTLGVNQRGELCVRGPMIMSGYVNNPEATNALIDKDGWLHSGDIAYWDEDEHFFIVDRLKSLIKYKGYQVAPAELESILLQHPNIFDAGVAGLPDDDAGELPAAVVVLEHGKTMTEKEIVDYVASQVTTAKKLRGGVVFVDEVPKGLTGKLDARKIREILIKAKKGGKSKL
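System: cell-free luciferase reagent; medium: PBS as buffer for the ATP substrate; doses: test compounds dosed from 2 mM stocks in 100% DMSO; incubation: 10 min, room temperature; measured by: luminescence from luciferase reaction; read-out: luciferase activation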
STAT1 activator: STAT1 signaling activators, primary screen, cell-based, HTS, luciferase reporter; NIH 3T3 STAT1-luciferase reporter, IFN-gamma, luminescence; 100% = IFN-gamma alone, no compound; activation (% of control), % at 5.5 µM; 2.6% of 200,000 active;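 active = activation above the screen-wide mean activation plus 3 SD, cut at about 130% in these data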
FLuc inhib CS: firefly luciferase enzyme inhibitors, primary screen, artefact control for luciferase-based inhibitor screens, biochemical, luminescence, ATPLite | Luciferin 4-monooxygenase (Photinus pyralis), P08659 | 10 min | inhibition, % at 10 µM | 1.5% of 200,000 active | AID 1006, 2008;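 active = inhibition above about 50% when tested at 10 µM, limit read from the data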
NF-kB neuron act: activators of NF-kB expression in neurons, primary screen, cell-based, HTS; human neuronal cells, NF-kB reporter expression; active compounds read high; fold change at 12.5 µM; AID 1239, 2008; 1.6% of 190,000 active; in the data active = fold change above about 3.3
Large screens that a line does not name were inactive. A selection: hits, their analogues and other compounds. The true share with any hit is near 4.3%.

Cc1ccc(N=Nc2c(N)nn3c(N)c(C#N)c(C)nc23)cc1	STAT1 activator 129
Cc1csc(-c2coc3cc(O)cc(C)c3c2=O)n1	none
O=C(Nc1ccc(Cl)c([N+](=O)[O-])c1)c1ccc2c(c1)OCCO2	APP 5'UTR act 168, STAT1 activator 139, NF-kB neuron act 3.7
Cc1ccc(-n2c(C)nnc2SCC(=O)N2CCc3ccccc3C2)cc1	none
O=[N+]([O-])c1ccc2c(c1)nc1n2CCN(C2CCCCC2)C1	STAT1 activator 144 (no result: NF-kB neuron act)
CCC(=O)OCC(=O)c1cc(C)n(-c2ccc(Br)cc2)c1C	FLuc inhib CS 59
O=C(O)c1ccccc1Nc1ccc([N+](=O)[O-])cc1	STAT1 activator 139.3
COc1ccc(C2Nc3ccccc3C(=O)N2c2ccc(C)cc2)cc1COc1ccccn1 (stereo unspecified)	STAT1 activator 130.8
O=C(CCSc1ccccc1)N1CCCC1	STAT1 activator 134
O=C1CCN(C(=O)/C=C/c2ccccc2)c2ccccc21	STAT1 activator 129.3
O=C(Nc1cnn(Cc2ccc(F)cc2)c1)c1noc2c1CCCC2	STAT1 activator 129
Oc1ccc(Nc2nc(-c3ccc(O)cc3)cs2)cc1	none
O=C(Nc1ccon1)c1cc2c(s1)CCCCCC2	STAT1 activator 141
CCc1ccc(NC(=O)C(=O)NCc2ccccn2)cc1	STAT1 activator 132
Cc1ccc(S(=O)(=O)/C=C/c2ccccc2)cc1	none
O=C(Nc1ccc2c(c1)OCO2)Nc1ccc2c(c1)OCO2	APP 5'UTR act 136, STAT1 activator 141
NS(=O)(=O)c1ccc(N=Nc2c(O)ccc3ccccc23)cc1	STAT1 activator 132.5
CCOC(=O)N1CCC(NC(=O)c2cc3c(=O)[nH]c4ccccc4c3n2C)CC1	none
Cc1ccccc1-c1nnc(SCc2ccccc2F)o1	APP 5'UTR act 142, STAT1 activator 148, NF-kB neuron act 6.4
O=C(Nc1ccc2c(c1)OCO2)c1ccc(Cl)s1	APP 5'UTR act 184, STAT1 activator 130, FLuc inhib CS 61, NF-kB neuron act 9.8
COc1ccc(-c2nc(NC3=NCCCCC3)sc2C)cc1	none
COc1ccc2c([N+](=O)[O-])c(Cl)[nH]c2c1	none
Cc1ccc(NC(=O)c2cc(N3C(=O)C=CC3=O)ccc2N2CCOCC2)cc1Cl	none
Cc1cc(C(=O)NCc2ccco2)no1	none
COC(=O)c1ccc(N2C(=O)Nc3ccccc3N2O)cc1	none
Cc1cccc(-n2c(C)cc(/C=N/O)c2C)c1	none
CC(=O)c1cccc(NC(=O)C(=O)Nc2cccc3ccccc23)c1	STAT1 activator 137
CCO[C@@H]1OC(C(=O)N2CCCCCCC2)=C[C@H](c2ccc3c(c2)OCO3)[C@H]1CCCO	none
CCc1nnc(NC(=O)CN2CCN(c3ccccc3F)CC2)s1	none
COC(=O)c1sc2nc3c(cc2c1N)C(=O)CC(C)(C)C3	none
O=C(NCCOc1ccccc1)c1ccc2c(c1)OCO2	FLuc inhib CS 51
CC(C)C(NC(=O)c1ccco1)C(=O)OCC(=O)Nc1ccc(C(N)=O)cc1 (stereo unspecified)	none
O=C(Nc1ccc2c(c1)OCO2)c1ccc[n+]([O-])c1	none
O=C(CCSc1ccc(Cl)cc1)NC1CCCCC1	none
CC(C)CC(=O)Nc1ccc(-c2nc3ccccc3c(=O)[nH]2)cc1	APP 5'UTR act 183.8, STAT1 activator 139.7
Cc1ccc2oc(C(=O)Nc3nnc(C)s3)c(C)c2c1	STAT1 activator 141, FLuc inhib CS 59, NF-kB neuron act 4.7
O=c1[nH]c(=O)n([C@H]2C[C@H](O)[C@@H](CO)O2)cc1C(F)(F)F	NF-kB neuron act 5.4
COc1ccc(Oc2ccc(/C=C/C(=O)c3ccc(O)cc3)cc2[N+](=O)[O-])cc1	NF-kB neuron act 5
O=C(Nc1ccc(N2CCOCC2)cc1)c1cc2c(s1)CCCC2	none
CC(C)(C)n1cnc2cc(NCc3cccs3)ccc21	none
CCNC(=S)N1CCN(C(=O)C(Cc2ccccc2)NC(C)=O)CC1 (stereo unspecified)	none
O=C(O)C1=C[C@@H](C2CCCCC2)C[C@@H](OCc2ccc(CO)cc2)O1	none
O=C(COc1ccc(F)cc1)N1CCC(c2ccccc2)C1 (stereo unspecified)	STAT1 activator 136
Cn1c(SCc2nc3ccccc3c(=O)[nH]2)nc2ccccc21	none
COC(=O)N/N=C/c1ccc([N+](=O)[O-])o1	none
CC(C)C(C)(C#N)NC(=O)CSc1nc(C2CCCCC2)n(-c2ccccc2)n1 (stereo unspecified)	none
c1ccc(-c2noc(-c3ccccc3-c3ccccc3)n2)cc1	none
CCCn1c(C)cs/c1=N\C(=S)Nc1ccccc1	none
C/C(=N\OC(=O)c1ccc(F)cc1)c1nccs1	FLuc inhib CS 87.4
CCOCCCNC(=O)c1ccc2c(c1)OCO2	none
O=C(N/N=C/c1c[nH]c2ccccc12)c1[nH]c2ccc(Br)cc2c1-c1ccccc1	NF-kB neuron act 3.6
CC(C)N(Cc1cc2ccccc2[nH]c1=O)C(=O)c1ccco1	none
Cc1nn(C(CC(=O)O)C(=O)O)c(C)c1Br (stereo unspecified)	none
O=C(NCCCN1CCOCC1)c1cccnc1SCc1ccccc1Cl	none
COc1ccc(Cn2c(SCC#N)nc3ccc(N4CCOCC4)cc3c2=O)cc1	STAT1 activator 136
CCn1c(NCc2cccs2)nc2ccccc21	none
O=C(Nc1ccc2c(c1)OCO2)c1ccc2c(c1)OCO2	APP 5'UTR act 138, STAT1 activator 132, FLuc inhib CS 83, NF-kB neuron act 8
O=S(=O)(c1ccccc1Cl)N1CCC(O)(c2ccc3c(c2)OCO3)CC1	none
CCCCn1nnc(NC(=S)NC(=O)c2ccc(-c3cccc(Cl)c3Cl)o2)n1	none
CC(=O)NC1C(Oc2ccccc2C)OC2COC(c3ccco3)OC2C1O (stereo unspecified)	none
CCCc1nc(Nc2nc3ccccc3o2)nc(C)c1C(=O)OCC	STAT1 activator 144.4
Cc1ccnc(Nc2nc3ccccc3o2)n1	APP 5'UTR act 140.1, FLuc inhib CS 68.6
COCCn1c(C)cc(C(=O)COC(=O)c2cncc(Br)c2)c1C	STAT1 activator 136
c1cnc2c(OCc3nc4ccccc4[nH]3)cccc2c1	STAT1 activator 144 (no result: APP 5'UTR act)
Cc1ccc(N2C(=O)N(CC(=O)N3CCOCC3)C(=O)C2C)cc1 (stereo unspecified)	none
O=C(Nc1ccc(N2CCCCC2)cc1)c1ccccn1	FLuc inhib CS 97
O=C(OCc1c(Cl)cccc1Cl)c1ccncc1	none
COC(=O)c1ccc(CSC2=NCCS2)cc1	STAT1 activator 130

Source: PubChem BioAssay
